Data reported in ChEMBL document CHEMBL1687913, “Structure-activity relationship, conformational and biological studies of temporin L analogues” (J Med Chem, 2011).
In brackets after ≈: the same amount, converted by molar mass. Where a SMILES comes first, the peptide text is derived from it.

Experiments:
[1] = tested on: Escherichia coli; assay: Antibacterial activity against Escherichia coli ATCC 25922 after 18 to 20 hrs by microbroth dilution method; format: functional
In short: (§1)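 CLSI microbroth dilution, adapted. Mid-log bacteria, 2 × 10^6 CFU/mL in Mueller-Hinton broth, mixed 1:1 with MH broth holding peptide in serial 2-fold dilutions in 20% ethanol (0.75-48 μM). Incubated 18-20 h at 37 °C; growth read as A600. MIC is the lowest concentration giving 100% growth inhibition.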

[2] = tested on: Acinetobacter baumannii; assay: Antibacterial activity against Acinetobacter baumannii ATCC 19606 after 18 to 20 hrs by microbroth dilution method; format: functional; in short: as §1
[3] = tested on: Staphylococcus aureus; assay: Antibacterial activity against Staphylococcus aureus ATCC 25923 after 18 to 20 hrs by microbroth dilution method; format: functional; in short: as §1
[4] = tested on: Saccharomyces cerevisiae; assay: Antifungal activity against Saccharomyces cerevisiae after 18 to 20 hrs by microbroth dilution method; format: functional
In short: (§2)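 Yeasts tested by adapted CLSI microbroth dilution in Winge medium. Peptide given in serial 2-fold dilutions (0.75-48 μM, made in 20% ethanol). Incubation 18-20 h at 30 °C, read at A600. MIC taken as the concentration giving complete (100%) growth inhibition.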

[5] = tested on: Yersinia pseudotuberculosis; assay: Antibacterial activity against Yersinia pseudotuberculosis YPIII after 18 to 20 hrs by microbroth dilution method; format: functional
In short: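 Broth microdilution adapted from CLSI. Mid-log bacteria at 2 × 10^6 CFU/mL in Mueller-Hinton broth were mixed 1:1 with MH broth containing peptide in serial 2-fold dilutions (peptide in 20% ethanol), 0.75-48 μM. Plates were incubated 18-20 h at 37 °C and growth was read as A600. MIC is the concentration giving 100% growth inhibition.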

[6] = tested on: Schizosaccharomyces pombe; assay: Antifungal activity against Schizosaccharomyces pombe after 18 to 20 hrs by microbroth dilution method; format: functional; in short: as §2
[7] = tested on: Escherichia coli; assay: Antibacterial activity against Escherichia coli D21 after 18 to 20 hrs by microbroth dilution method; format: functional; in short: as §1
[8] = Toxicity in human erythrocytes assessed as hemolysis at 12 uM after 40 mins; format: cell-based, Erythrocyte; conditions: read-out: Activity
In short: (§3)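 Human red blood cells suspended in 0.9% (w/v) NaCl and incubated 40 min at 37 °C with gentle mixing with serial 2-fold peptide dilutions (peptide predissolved in 20% ethanol). Spun 5 min at 900g; supernatant read at 415 nm. Cells lysed in distilled water set the 100% lysis reference.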

[9] = Toxicity in human erythrocytes assessed as hemolysis at 1.5 uM after 40 mins; format: cell-based, Erythrocyte; conditions: read-out: Activity; in short: as §3
[10] = tested on: Pseudomonas aeruginosa; assay: Antibacterial activity against Pseudomonas aeruginosa ATCC 27853 after 18 to 20 hrs by microbroth dilution method; format: functional; in short: as §1
[11] = tested on: Acinetobacter junii; assay: Antibacterial activity against […] Acinetobacter junii RT-4 after 18 to 20 hrs by microbroth dilution method; format: functional; in short: as §1
[12] = tested on: Streptococcus pyogenes; assay: Antibacterial activity against Streptococcus pyogenes ATCC 21547 after 18 to 20 hrs by microbroth dilution method; format: functional; in short: as §1
[13] = Toxicity in human erythrocytes assessed as hemolysis at 24 uM after 40 mins; format: cell-based, Erythrocyte; conditions: read-out: Activity; in short: as §3
[14] = tested on: Enterococcus faecalis; assay: Antibacterial activity against Enterococcus faecalis ATCC 29212 after 18 to 20 hrs by microbroth dilution method; format: functional; in short: as §1
[15] = tested on: Staphylococcus epidermidis; assay: Antibacterial activity against Staphylococcus epidermidis ATCC 12228 after 18 to 20 hrs by microbroth dilution method; format: functional; in short: as §1
[16] = tested on: Staphylococcus aureus; assay: Antibacterial activity against Staphylococcus aureus Cowan I after 18 to 20 hrs by microbroth dilution method; format: functional; in short: as §1
[17] = tested on: Candida albicans; assay: Antifungal activity against Candida albicans ATCC 10231 after 18 to 20 hrs by microbroth dilution method; format: functional; in short: as §2
[18] = tested on: Staphylococcus capitis; assay: Antibacterial activity against Staphylococcus capitis after 18 to 20 hrs by microbroth dilution method; format: functional; in short: as §1
[19] = tested on: Pseudomonas syringae; assay: Antibacterial activity against Pseudomonas syringae pv tobaci after 18 to 20 hrs by microbroth dilution method; format: functional; in short: as §1
[20] = Toxicity in human erythrocytes assessed as hemolysis at 6 uM after 40 mins; format: cell-based, Erythrocyte; conditions: read-out: Activity; in short: as §3
[21] = tested on: Priestia megaterium; assay: Antibacterial activity against Bacillus megaterium Bm11 after 18 to 20 hrs by microbroth dilution method; format: functional; in short: as §1
[22] = Toxicity in human erythrocytes assessed as hemolysis at 3 uM after 40 mins; format: cell-based, Erythrocyte; conditions: read-out: Activity; in short: as §3
[23] = tested on: Pseudomonas aeruginosa; assay: Antibacterial activity against Pseudomonas aeruginosa ATCC 15692 after 18 to 20 hrs by microbroth dilution method; format: functional; in short: as §1

CC[C@H](C)[C@H](NC(=O)[C@H](CCCNC(=N)N)NC(=O)[C@H]1CCCN1C(=O)[C@H](CC(C)C)NC(=O)[C@H](Cc1ccccc1)NC(=O)[C@H](CCCCN)NC(=O)[C@H](CO)NC(=O)[C@H](Cc1ccccc1)NC(=O)[C@H](Cc1c[nH]c2ccccc12)NC(=O)[C@@H]1CCCN1C(=O)[C@@H](NC(=O)[C@@H](N)Cc1ccccc1)C(C)C)C(=O)N[C@@H](CC(C)C)C(N)=O
MIC [1]: 24 µM (≈ 39.6 µg/mL) | MIC [2]: 48 µM (≈ 79.2 µg/mL) | MIC [3]: 48 µM (≈ 79.2 µg/mL) | MIC [4]: 12 µM (≈ 19.8 µg/mL) | MIC [5]: 24 µM (≈ 39.6 µg/mL) | MIC [6]: 12 µM (≈ 19.8 µg/mL) | MIC [7]: 48 µM (≈ 79.2 µg/mL) | hemolysis at 40 min, 12 µM [8]: 2% | hemolysis at 40 min, 1.5 µM [9]: 0.4% | MIC [10]: > 48 µM | MIC [11]: 24 µM (≈ 39.6 µg/mL) | MIC [12]: 24 µM (≈ 39.6 µg/mL) | hemolysis at 40 min, 24 µM [13]: 2.5% | MIC [14]: 48 µM (≈ 79.2 µg/mL) | MIC [15]: 12 µM (≈ 19.8 µg/mL) | MIC [16]: 24 µM (≈ 39.6 µg/mL) | MIC [17]: 24 µM (≈ 39.6 µg/mL) | MIC [18]: 24 µM (≈ 39.6 µg/mL) | MIC [19]: > 48 µM | hemolysis at 40 min, 6 µM [20]: 0.6% | MIC [21]: 3 µM (≈ 4.95 µg/mL) | hemolysis at 40 min, 3 µM [22]: 1.5% | MIC [23]: > 48 µM

CC(C)C[C@H](NC(=O)[C@H](Cc1c[nH]c2ccccc12)NC(=O)[C@H](CCCNC(=N)N)NC(=O)CNC(=O)[C@H](CC(C)C)NC(=O)[C@H](CC(C)C)NC(=O)[C@H](CCCCN)NC(=O)[C@H](CO)NC(=O)[C@H](CC(C)C)NC(=O)[C@H](Cc1c[nH]c2ccccc12)NC(=O)[C@H](CCC(N)=O)NC(=O)[C@H](CC(C)C)NC(=O)[C@@H](N)CC(C)C)C(N)=O (H-LLQWLSKLLGRWL-NH2)
MIC [1]: > 48 µM | MIC [2]: 6 µM (≈ 9.75 µg/mL) | MIC [3]: 6 µM (≈ 9.75 µg/mL) | MIC [4]: 12 µM (≈ 19.5 µg/mL) | MIC [5]: 6 µM (≈ 9.75 µg/mL) | MIC [6]: 6 µM (≈ 9.75 µg/mL) | MIC [7]: > 48 µM | hemolysis at 40 min, 12 µM [8]: 100% | hemolysis at 40 min, 1.5 µM [9]: 8% | MIC [10]: > 48 µM | MIC [11]: 6 µM (≈ 9.75 µg/mL) | MIC [12]: 6 µM (≈ 9.75 µg/mL) | hemolysis at 40 min, 24 µM [13]: 100% | MIC [14]: 12 µM (≈ 19.5 µg/mL) | MIC [15]: 3 µM (≈ 4.88 µg/mL) | MIC [16]: 6 µM (≈ 9.75 µg/mL) | MIC [17]: 12 µM (≈ 19.5 µg/mL) | MIC [18]: 6 µM (≈ 9.75 µg/mL) | MIC [19]: 12 µM (≈ 19.5 µg/mL) | hemolysis at 40 min, 6 µM [20]: 78% | MIC [21]: 3 µM (≈ 4.88 µg/mL) | hemolysis at 40 min, 3 µM [22]: 13% | MIC [23]: > 48 µM
